Assay outcomes (PubChem)
S100A4 MyoIIA – inhibitors of human S100A4 binding to myosin IIA peptide. 360,000 compounds, 0.14% hits. S100A4/TAMRA-MyoIIA peptide fluorescence polarization. inhibition, % at 10.7 µM. AID 652163;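 active = mean inhibition of at least 70% across replicates, with every replicate also reaching that level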
Target sequence (P26447 whole entry, looked up): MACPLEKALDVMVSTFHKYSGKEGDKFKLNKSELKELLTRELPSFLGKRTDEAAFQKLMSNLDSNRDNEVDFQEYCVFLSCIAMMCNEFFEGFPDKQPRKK
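Assay system: human S100A4 monomer with TAMRA-labelled myosin IIA peptide / Buffer or medium: Calcium-containing HEPES buffer, pH 7.2 / Reagent: TAMRA-labelled myosin IIA heavy-chain peptide probe, 5 nM / Compound: one dose per compound / Timing: polarization read 5 min after assay mix addition, stable 5–60 min / Benchmarks: neutral control DMSO, positive control TFP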
Cneo AK release – Cryptococcus neoformans lysis via adenylate kinase release; 360,000 compounds, 0.2% hits; C. neoformans lysis, adenylate kinase release luminescence, 4 h; normalised: neutral wells 0, clomiphene wells 100; AID 651654; lysis activity, % at 15 µM;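 active = mean lysis activity across replicates of at least 80%, whatever share of replicates individually reach that level; inactive = mean lysis activity below 80%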
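Material: C. neoformans cells | Amount: Yeast cell density of 5 × 10^6 cells/mL | Medium: Fresh YPD growth medium | Dosing: Single dose | Times: Static 4 h at 37 °C with compound, 1 h detection | Detection: AK luminescence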
SIRT5 inh – blocks human SIRT5 desuccinylation of peptide; Purified SirT5, succinyl-peptide AMC, trypsin-coupled fluorescence; Q9NXA8; inhibition, % at 15 µM; 330,000 compounds, 1.1% hits; AID 652115; in the data active = inhibition above about 15%
Target sequence (Q9NXA8 whole entry, looked up): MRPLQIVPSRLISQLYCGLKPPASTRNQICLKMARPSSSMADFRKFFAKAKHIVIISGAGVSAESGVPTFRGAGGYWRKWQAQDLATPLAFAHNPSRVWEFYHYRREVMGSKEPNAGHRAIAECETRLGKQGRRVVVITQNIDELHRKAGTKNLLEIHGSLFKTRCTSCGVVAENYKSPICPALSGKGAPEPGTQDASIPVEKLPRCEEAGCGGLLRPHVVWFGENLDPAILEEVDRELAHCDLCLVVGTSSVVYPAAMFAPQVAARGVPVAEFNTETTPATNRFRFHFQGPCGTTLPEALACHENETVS
rRNA inh HTS – inhibits bacterial ribosomal RNA function over humanized ribosomes; E. coli WT GFP vs humanized-ribosome RFP mutants, fluorescence, 24 h; active compounds read low; DMSO median 0, no signal -100; GFP signal change (wild-type ribosome), % (concentration not given with the values); 350,000 compounds, 1.6% hits; AID 720706;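 active = significant combined selectivity score with lowered wild-type GFP, culture density cut under 30%, mutant RFP and density less affected; inactive = any of these conditions unmet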
C2C12 statin – suppression of simvastatin myotoxicity; C2C12 myotubes + simvastatin, ATP luminescence, 48 h; scaled: DMSO 0, geranylgeraniol control 100; rescue of ATP level, % at 7.49 µM; 330,000 compounds, 0.78% hits; AID 602340;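 active = mean ATP rescue above about 67%, or every replicate alone reaching that limit, limit read from the data, passing the limit was not always enough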;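 note: myotubes were challenged with 10 µM simvastatin during compound exposure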
PGC1a acetyl inh – PGC1a acetylation modulation, inhibitor mode; U2OS PGC1a acetylation, AlphaScreen anti-acetyl-lysine; with virally co-expressed GCN5 acetyltransferase; inhibition, % at 15.6 µM; 350,000 compounds, 0.17% hits; AID 651687;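 active = every replicate shows inhibition of at least 40%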;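 note: 0% = neutral control wells and 100% = positive control wells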
Numbers without * were called inactive; ? = inconclusive; . = no result shown; ! = a repeat was not active. This is a sample that favours compounds with a hit; in the whole collection about 3% have one here.

SMILES	S100A4 MyoIIA	Cneo AK release	SIRT5 inh	rRNA inh HTS	C2C12 statin	PGC1a acetyl inh
C[C@@H]1CCCCO[C@@H](CN(C)Cc2ccc(C(F)(F)F)cc2)[C@H](C)CN([C@@H](C)CO)C(=O)c2cc(NS(=O)(=O)c3cccs3)ccc2O1	-5.5	0.3	19.0*	-1.3	72.3*	-9.1
C[C@@H]1CN([C@H](C)CO)S(=O)(=O)c2ccc(/C=C/c3ccccc3)cc2O[C@H]1CN(C)Cc1ccc(C(=O)O)cc1	4.9	-1.3	?	-1.1	-11.7	4.4
CCCCNC(=O)c1ccc(CS(=O)(=O)c2ccccc2OC)o1	3.8	2.6	1.6	-1.0	8.1	44.2*
O=C(NNC(=O)C1CCCCC1)c1ccc(Br)cc1	0.0	.	-3.1	-24.3*	.	.
CC1CC(c2ccccc2)n2nc(N3C(=O)c4ccccc4C3=O)nc2N1 (stereo not drawn)	.	6.7	.	.	100.8*	-6.7
COc1ccc(/C=C/C(=O)OCC(=O)N2c3ccccc3CC2C)cc1OC (stereo not drawn)	-1.0	-1.2	.	8.5	-1.2	8.4
COc1ccccc1NC(=O)N[C@@H]1CC[C@H](CCNS(=O)(=O)c2ccc(Cl)cc2)O[C@@H]1CO	-3.5	-3.1	26.1*	-5.4	8.0	8.8
C[C@H]1CN([C@@H](C)CO)C(=O)c2cccc(NC(=O)c3ccncc3)c2O[C@@H]1CN(C)S(=O)(=O)c1cn(C)cn1	10.4	-4.8	-1.0	2.2	-31.2	4.5
Cc1ccc(NC(=O)c2ccc(CSc3ccccn3)cc2)c(O)c1	2.0	.	2.3	-35.8*	.	.
CCOc1ccccc1C(=O)OCC(=O)NCCc1ccc(OC)cc1	1.0	-1.3	-5.9	-21.9*	8.5	-15.5
COc1cccc(S(=O)(=O)N2C[C@@H](O)COC[C@H]3O[C@H](CC(=O)N4CCN(C)CC4)CC[C@@H]32)c1	-3.1	84.6*	-2.2	2.7	9.1	5.2
COc1ccc2c(c1)CC/C(=C/c1cc(OC)c(OC)c(OC)c1)C2=O	-3.5	.	-8.6	-20.1*	2.0	?
O=C(Nc1ccc(-c2ccccc2)cc1)[C@@H]1[C@@H](CO)[C@@H]2Cn3c(cccc3=O)[C@@H]2N1CC1CCCC1	2.8	.	15.4*	-6.0	.	10.6
C[C@H](CO)N1C[C@H](C)[C@@H](CN(C)C(=O)C2CCC2)Oc2cc(C3=CCCC3)ccc2S1(=O)=O	8.3	-1.2	-1.0	-8.8	-16.5	2.1
COc1ccc(S(=O)(=O)N(C)C[C@H]2Oc3ccc(NC(=O)Cn4cnnn4)cc3CC(=O)N([C@H](C)CO)C[C@H]2C)cc1	-10.1	1.6	-4.1	1.6	-6.9	-4.3
COc1ccc(S(=O)(=O)Nc2ccc3c(c2)CC(=O)N([C@H](C)CO)C[C@H](C)[C@@H](CN(C)Cc2ccc(C(F)(F)F)cc2)O3)cc1	4.4	0.4	25.9*	.	?	0.0
Nc1nn(-c2ccccc2)c2ccc([N+](=O)[O-])cc12	2.4	-0.8	1.0	-20.9*	-13.4	.
CCCN1[C@@H]2Cn3c(ccc(-c4ccc(F)cc4)c3=O)[C@H]1[C@@H](C(=O)NCCc1cn(C)cn1)[C@@H]2CO	.	-2.2	.	-1.7	0.1	-1.4
Cc1ccc(S(=O)(=O)Nc2ccc3c(c2)CC(=O)N([C@@H](C)CO)C[C@H](C)[C@H](CN(C)CC2CC2)O3)cc1	6.5	0.2	-4.3	1.3	-8.5	-2.0
CCOc1ccc(N(CC(=O)Nc2ccc(OC)cc2)C2=NC3CS(=O)(=O)CC3S2)cc1 (stereo not drawn)	-1.4	2.1	-3.0	1.6	13.7	.
CCOc1ccc(CCNC(=O)c2ccc(CS(=O)Cc3cccc(Cl)c3)o2)cc1 (stereo not drawn)	-1.1	-0.5	-1.7	-41.7	?	4.6
COc1ccc(S(=O)(=O)Nc2ccc3c(c2)C(=O)N([C@H](C)CO)C[C@H](C)[C@H](CN(C)Cc2ccc(C(F)(F)F)cc2)OCCCC[C@H](C)O3)cc1	17.4	24.1	39.3*	-3.0	.	1.8
CS(=O)(=O)N(CC(=O)N1CCN(Cc2ccccc2)CC1)c1ccc(F)cc1	-2.4	-4.6	-2.0	4.0	8.0	.
CC1CCc2c(sc(NC(=O)c3ccccc3C(=O)O)c2C#N)C1 (stereo not drawn)	-22.3	.	-0.5	-6.5	.	.
C=CCN(c1ccccc1)S(=O)(=O)c1cccc(C(=O)Nc2ccncc2)c1	3.6	-5.6	18.7*	-22.9	2.5	.
SMILES	S100A4 MyoIIA	Cneo AK release	SIRT5 inh	rRNA inh HTS	C2C12 statin	PGC1a acetyl inh
C[C@@H]1CN([C@H](C)CO)C(=O)c2cccc(NC(=O)Nc3cccc4ccccc34)c2O[C@@H]1CN(C)S(=O)(=O)c1cccs1	14.4	0.9	0.9	-2.9	-24.9	8.2
CCN(C[C@H]1N[C@@](C)(C(=O)OC)[C@H]2C(=O)N(C)C(=O)[C@@H]12)C(=O)c1ccc(F)cc1	-1.5	-0.8	27.8*	6.6	4.1	.
Cc1ccc(C(=O)Nc2ccc3ccccc3c2)cc1	0.6	-19.0	-2.8	6.2	-32.7	-13.9
CN(C)CCN(C(=O)c1cc(Cl)sc1Cl)c1nc2ccc(F)cc2s1	-2.7	1.4	-0.1	-2.1	.	.
c1ccc(CNc2ncnc3c2cnn3-c2ccccc2)cc1	.	-0.3	.	.	-39.1	.
CCCC#Cc1cnc2c(c1)C(=O)N([C@@H](C)CO)C[C@@H](C)[C@@H](CN(C)C(=O)Nc1cccc(F)c1)O2	-106.4	2.7	3.9	-4.8	27.3	-41.2
O=C(Oc1ccc2c(c1)C(=O)c1ccccc1CO2)c1ccccc1	.	-1.0	.	.	107.3*	0.9
CCNC(=O)C[C@@H]1CC[C@H]2[C@@H](COC[C@@H](O)CN2C(=O)Nc2c(C)noc2C)O1	7.3	-3.4	-0.9	5.5	17.9	0.2
O=[N+]([O-])c1cnccc1Nc1cccc(F)c1	.	0.8	.	.	.	.
COc1cc(CN2C[C@@H]3N[C@H](C2)C3c2ccc(-c3ccccc3C)cc2)cc(OC)c1 (stereo partly drawn)	-7.8	.	6.2	-56.2	.	104.6*!
CC(=O)Nc1ccc(NC(=O)c2c(C)nc3ccccn23)cc1	.	4.9	.	.	-11.2	-6.1
C[C@H]1CCCCO[C@H](CN(C)Cc2ccc(C(F)(F)F)cc2)[C@@H](C)CN([C@@H](C)CO)C(=O)c2cc(NS(=O)(=O)c3ccc(Cl)cc3)ccc2O1	-2.6	3.0	19.1*	-0.6	.	2.1
C[C@@H]1CN([C@@H](C)CO)C(=O)c2cc(NS(=O)(=O)c3ccc(F)cc3)ccc2O[C@H]1CN(C)C(=O)Nc1ccc(C(F)(F)F)cc1	-3.3	0.1	-9.3	-8.6	8.1	9.9
CC(C)CN(C[C@H]1N[C@H](CO)[C@@H]1c1ccccc1)C(=O)C1CCCCC1	-25.8	.	21.5*	1.1	.	.
CO[C@@H]1CN(C)C(=O)c2ccc(NS(=O)(=O)c3ccccc3)cc2OC[C@@H](C)N(C(=O)NC(C)C)C[C@H]1C	-2.0	53.5	1.5	1.1	-2.3	-0.2
COc1ccccc1/C=C/CN1CCCC(CO)(Cc2cccc(Cl)c2)C1 (stereo not drawn)	1.0	2.9	1.4	-45.3	-6.4	15.4
O=C(N/N=C/c1cccnc1)c1ccc(CN2c3cccc4cccc(c34)S2(=O)=O)cc1	-3.3	-1.0	-6.5	-17.6*	-5.0	.
C[C@@H]1CN([C@H](C)CO)C(=O)c2cc(NS(=O)(=O)c3ccccc3)ccc2O[C@@H]1CN(C)Cc1ccc(Oc2ccccc2)cc1	1.1	2.5	17.0*	-2.3	6.6	23.7
COC(=O)C1=C(O)/C(=C\c2ccc(OCC(=O)Nc3ccccc3)cc2)N=C1C	2.1	-3.5	-4.5	-0.9	104.0*	-6.1
C[C@H](NC(=O)C[C@@H]1CC[C@@H]2[C@H](COC[C@@H](O)CN2C(=O)Nc2cccc(F)c2)O1)c1ccccc1	12.1	89.7*	2.1	-17.3	-17.0	4.8
CN(c1ncnc(N)c1[N+](=O)[O-])C1CCCCC1	-0.5	2.0	-0.7	3.2	?	.
CO[C@@H]1CN(C)C(=O)c2cc(NS(=O)(=O)c3ccccc3)ccc2OC[C@@H](C)N(Cc2nccs2)C[C@H]1C	-0.7	-1.6	9.4	-8.5	-4.6	5.1
CCOc1ccc(S(=O)(=O)NCC(=O)N(C)Cc2cccnc2)cc1	.	-0.3	.	.	108.6*	9.1
